# UCH37 inh = inhibitors of human deubiquitinating enzyme UCH37; purified proteasome/UCH37, Ub-AMC cleavage fluorescence; inhibition, % (no concentration beside the values); 330,000 compounds, 0.33% hits;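 active means mean inhibition over replicate wells above about 20%, limit read from the data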;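 further: 0% = compound-free wells with enzyme and 100% = wells lacking proteasome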
# Target sequence (Q9Y5K5 whole entry, looked up): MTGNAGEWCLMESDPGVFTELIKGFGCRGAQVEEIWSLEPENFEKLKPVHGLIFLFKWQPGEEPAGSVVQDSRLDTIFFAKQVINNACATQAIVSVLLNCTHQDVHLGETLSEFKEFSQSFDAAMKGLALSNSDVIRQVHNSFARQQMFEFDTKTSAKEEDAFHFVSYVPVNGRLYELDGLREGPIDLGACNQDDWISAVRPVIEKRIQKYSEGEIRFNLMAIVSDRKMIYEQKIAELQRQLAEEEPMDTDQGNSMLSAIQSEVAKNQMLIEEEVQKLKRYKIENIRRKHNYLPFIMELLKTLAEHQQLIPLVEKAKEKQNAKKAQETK
#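 Reagent: Ub-AMC substrate; assay system: Proteasome-associated human UCH37 deubiquitinase; controls: no-proteasome and no-compound wells; read-out: % inhibition of Ub-AMC cleavage fluorescence; timing: 30 min preincubation with enzyme, 25 min cleavage at room temperature; signal: AMC fluorescence from Ub-AMC cleavage, excitation 355 nm, emission 460 nm; buffer or medium: Tris-HCl pH 7.4 plus ovalbumin, ATP-MgCl2, DTT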
# SENP7 block = SENP7 protease inhibition | Q9BQF6 | recombinant SENP7, Z-RLRGG-aminoluciferin luminescence, 40 min | inhibition, % at 5 µM | 330,000 compounds, 1.5% hits | AID 434973;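 active means inhibition above about 50% at the single test dose, limit read from the data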;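 further: plate controls were DMSO with enzyme for no effect and no enzyme buffer wells for full effect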
# SENP8 block-1 = blocks the human protease SENP8; purified SENP8, Z-RLRGG-aminoluciferin cleavage, luminescence; AID 2540; inhibition, % at 10 µM; Q96LD8; 330,000 compounds, 1.2% hits; in the data active means inhibition above about 50%
# Target sequence (Q96LD8 whole entry, looked up): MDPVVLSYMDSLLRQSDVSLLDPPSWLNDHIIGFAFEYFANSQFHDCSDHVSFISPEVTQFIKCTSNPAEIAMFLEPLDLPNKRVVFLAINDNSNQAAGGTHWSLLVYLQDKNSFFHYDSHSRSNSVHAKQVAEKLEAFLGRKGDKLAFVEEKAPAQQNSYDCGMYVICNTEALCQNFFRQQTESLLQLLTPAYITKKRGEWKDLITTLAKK
# SENP1 inh = inhibitors of human SENP1 SUMO protease catalytic domain | Q9P0U3 | recombinant SENP1 catalytic domain, CyPet-SUMO1-YPet FRET cleavage | inhibition, % at 10 µM | 360,000 compounds, 0.21% hits;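 active means inhibition at least 30% at 10 µM, raw YFP signal under a set limit, fluorescence ratio 0.5 to 1.5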;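 further: 0% = enzyme with DMSO and 100% = no enzyme wells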
#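 material = recombinant human SENP1 catalytic domain, His6-tagged | quantity = 20 pM enzyme | reagent = 25 nM SUMO1 FRET substrate | compound dosing = 10 µM single point, 0.5% DMSO | timing = 50 min enzyme reaction, room temperature, light-protected | detection = FRET, CFP and YFP emission | control set = no-enzyme low, enzyme-DMSO high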
# SENP8 block-2 = inhibitors of human SENP8 protease; Q96LD8; recombinant SENP8, Nedd8 substrate fluorescence; inhibition, % at 20 µM; 360,000 compounds, 0.64% hits; AID 602440; in the data active means inhibition mostly above about 40%, no sharp cut-off; inactive means mostly below about 27%
# SENP6 inh = SENP6 protease inhibition. 330,000 compounds, 1.8% hits. Recombinant SENP6 catalytic domain, aminoluciferin luminescence. inhibition, % at 10 µM;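 active means inhibition above about 50% at the single tested dose, limit read from the data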;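 further: plate controls were DMSO wells with enzyme for no effect and DMSO wells lacking enzyme for full effect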
# SENP8 confirm = confirmation of human SENP8 protease inhibitors; 6,200 compounds, 40% hits; shares compounds with SENP7 block; Recombinant SENP8, Z-RLRGG-aminoluciferin luminescence, 60 min; inhibition, % at 12.5 µM; AID 488912;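 active means mean inhibition across replicates above about 50%, limit read from the data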
# SENP6 confirm = human SENP6 inhibition, confirmed. shares compounds with SENP7 block. recombinant SENP6, Z-RLRGG-aminoluciferin luminescence. inhibition, % at 12.5 µM. 6,200 compounds, 58% hits. AID 488915
# SENP7 conf = human SENP7 inhibition, confirmed. shares compounds with SENP7 block. AID 488917. inhibition, % at 12.5 µM. 6,200 compounds, 69% hits. recombinant SENP7, Z-RLRGG-aminoluciferin luminescence, 40 min
# Casp3 SENP sel = selectivity test for SENP inhibitors: human caspase-3 inhibition; shares compounds with SENP7 block; purified caspase-3, Z-DEVD-aminoluciferin luminescence, 60 min; inhibition, % at 12.5 µM; 6,200 compounds, 60% hits; AID 488918;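 active means mean inhibition above about 50%, limit read from the data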;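 further: plate controls were enzyme with DMSO for no effect and wells without caspase-3 for full effect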
# SENP luc ctr = counter-screen for SENP inhibitors: luminescence interference. Pre-incubated SENP8/Z-RLRGG-aminoluciferin, luciferase luminescence interference. shares compounds with SENP7 block. 6,200 compounds, 39% hits. inhibition, % at 12.5 µM;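 active means mean inhibition above about 50% when retested at one dose, limit read from the data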;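 further: plate controls were DMSO wells with completed reaction for no effect and substrate without enzyme for full effect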
# * = called active by the depositor; i = inactive; / = no result given. This is a sample that favours compounds with a hit; in the whole collection about 2.6% have one here.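 How the source made its calls, unless noted: active means mean inhibition above about 50% in the one-dose retest (limit read from the data); inactive means the rest.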
SMILES,UCH37 inh,SENP7 block,SENP8 block-1,SENP1 inh,SENP8 block-2,SENP6 inh,SENP8 confirm,SENP6 confirm,SENP7 conf,Casp3 SENP sel,SENP luc ctr
CCOc1ccc2c(c1)sc(=NS(=O)(=O)c1ccc(OC)cc1)n2C(F)F,-2,/,/,/,/,/,/,/,/,/,/
CCc1ccc(NSc2ccccc2[N+](=O)[O-])cc1,7,56*,2,1,26,-15,7,8,-7,0,1
Cc1ccc([N+](=O)[O-])cc1S(=O)(=O)Nc1cccc(-c2ccc(N3CCCC3)nn2)c1,1,16,83*,3,13,90*,62*,76*,87*,70*,6
O=C(Nc1ccccc1)Oc1ccc[nH]c1=O,5,44,11,3,18,74*,-22,-14,2,12,15
O=c1c2c3nc4ccccc4nc3n(N=Cc3ccco3)c2ncn1CCC1=CCCCC1,-10,/,/,/,/,/,/,/,/,/,/
c1ccc(COc2ccc(OCCCn3cncn3)cc2)cc1,4,77*,52*,-2,24,73*,74*,73*,89*,77*,74*
O=c1c(/C=N/Nc2ccccc2)c(Sc2nnnn2-c2ccccc2)nc2ccccn12,/,/,/,-22,0,/,/,/,/,/,/
Cc1ccc(C(=O)Nc2ccc(NC(=O)c3ccc(C)o3)cc2)o1,1,-4,1,-1,-10,18,/,/,/,/,/
CN1CCN(c2cc(N3CCN(C(=O)c4ccco4)CC3)c3c4c(onc24)-c2ccccc2C3=O)CC1,13,21,38,49*,65*,55*,4,18,12,16,12
CC(C)(C)OC(=O)N1CCC(NC(=O)c2nc[nH]c2C(=O)NCc2ccccc2)CC1,0,1,4,-48,-277,3,/,/,/,/,/
Cn1nc(/C=C/c2ccccc2)ccc1=O,-99,58*,41,2,-396,54*,28,32,76*,76*,55*
CCOC(=O)c1sc(SC)c2c1CCCC2=NOC,5,/,/,/,/,/,/,/,/,/,/
CCn1c(O)c(/C=C2\C=NN=C2c2ccccc2)sc1=S,2,-3,-4,-8,29,-9,/,/,/,/,/
O=c1c2c([nH]c3ccccc13)CCCCC2,1,2,-6,3,2,82*,10,2,-4,-7,-8
CC(=NO)C1C(=NO)CC2C1C2(C)C (stereo not drawn),2,/,/,/,/,/,/,/,/,/,/
COc1cccc(N2C(=O)C(CC(=O)Nc3ccccc3)N(C3CCCCC3)C2=O)c1 (stereo not drawn),2,0,-3,0,8,-1,/,/,/,/,/
CCN(CC)S(=O)(=O)c1cccc(N=NC2=C(O)CCCC2=O)c1,12,3,-2,-3,16,1,/,/,/,/,/
CCOC(=O)C1=C(O)/C(=C/c2ccc(-c3ccccc3C(=O)O)o2)SC1=Nc1ccc(C)cc1,/,/,/,-34,-129,/,/,/,/,/,/
COc1ccc(O)c(C2(O)C(=O)c3ccccc3C2=O)c1,0,-4,-9,1,0,-20,/,/,/,/,/
S=C(Nc1ccc(Cl)cc1)c1nc2ccccc2[nH]1,5,33,41,3,9,59*,13,48,92*,71*,11
CCOC(=O)C1CCN(C(=O)CCn2c(=O)oc3ccccc32)CC1,/,/,/,1,6,/,/,/,/,/,/
c1coc(CNc2c3c(nc4ncnn24)CCCC3)c1,-1,1,1,-1,-1,-19,/,/,/,/,/
CCOC(=O)CN1C(=O)S/C(=C\c2ccc(-c3cccc(C(=O)O)c3C)o2)C1=O,8,35,48,-32,-181,55*,49,48,52*,13,12
Cc1ccc(NC(=O)/C(Cl)=C\c2ccccc2)cc1,2,91*,86*,2,17,94*,83*,87*,100*,84*,75*
COc1cc(/C=C2/C(=O)N(c3ccc(C)c(C)c3)N=C2C)cc([N+](=O)[O-])c1O,8,3,-5,1,20,4,/,/,/,/,/
SMILES,UCH37 inh,SENP7 block,SENP8 block-1,SENP1 inh,SENP8 block-2,SENP6 inh,SENP8 confirm,SENP6 confirm,SENP7 conf,Casp3 SENP sel,SENP luc ctr
O=C(c1ccc2c(c1)OCCCO2)c1cccs1,5,50,30,1,10,54*,52*,50,82*,66*,63*
CC(On1c(-c2ccccc2)nc2ccc(Cl)cc21)C(=O)O (stereo not drawn),5,10,4,1,12,-14,/,/,/,/,/
O=C(COc1ccc(Cl)cc1[N+](=O)[O-])NN=Cc1cccs1,5,/,/,/,/,/,/,/,/,/,/
O=C1/C(=C\c2cccs2)Sc2ccc3ccccc3c21,1,98*,88*,4,10,92*,9,50*,80*,78*,2
CC1=NN(c2ccccc2)C(=O)/C1=C\c1ccc(Oc2ccc([N+](=O)[O-])cc2[N+](=O)[O-])cc1,6,68*,4,3,41*,25,11,14,0,-1,0
O=C(Nc1cccc(O)c1)c1ccc(C(F)(F)F)cc1,4,72*,67*,0,8,74*,68*,70*,92*,72*,64*
O=[N+]([O-])c1ccccc1/C=C/C=NN1CCCCC1,1,/,/,/,/,/,/,/,/,/,/
Oc1cccc(/C=C/c2ccc3cccc(O)c3n2)c1,1,96*,94*,0,-44,94*,97*,98*,102*,92*,97*
Cc1ccc(NC(=O)C(=O)c2c[nH]c3ccccc23)cc1,1,70*,47,2,16,66*,52*,49,87*,45,11
O=C(/C=C/c1ccc(Cl)c(Cl)c1)N1CCc2ccccc21,1,66*,-12,1,15,9,-13,-8,-6,8,1
Cc1cccc(NC(=O)c2ccoc2C)n1,0,31,5,0,-5,39,/,/,/,/,/
C=CCN=C1NN=C(c2cc(C)n(CCOC)c2C)CS1,0,-1,22,-2,21,32,/,/,/,/,/
COc1cc(/C=C/c2ccc3cccc(O)c3n2)cc(Br)c1OC,-4,-17,2,9,-77,17,/,/,/,/,/
Cc1cc(=O)[nH]c(NN=Cc2c[nH]c3ccccc23)n1,4,/,/,/,/,/,/,/,/,/,/
C=C(Cl)COc1ccc2c(CCCC)cc(=O)oc2c1,-6,-2,-10,-2,-129,-12,/,/,/,/,/
